# Measured values as given in BindingDB's records for doi:10.1016/j.ejmech.2019.111920 (Jagiellonian University Medical College, 2020).
# Molecular target: T1, Sodium- and chloride-dependent GABA transporter 2 (Mus musculus, UniProt P31649)
# T1 sequence (P31649 whole entry): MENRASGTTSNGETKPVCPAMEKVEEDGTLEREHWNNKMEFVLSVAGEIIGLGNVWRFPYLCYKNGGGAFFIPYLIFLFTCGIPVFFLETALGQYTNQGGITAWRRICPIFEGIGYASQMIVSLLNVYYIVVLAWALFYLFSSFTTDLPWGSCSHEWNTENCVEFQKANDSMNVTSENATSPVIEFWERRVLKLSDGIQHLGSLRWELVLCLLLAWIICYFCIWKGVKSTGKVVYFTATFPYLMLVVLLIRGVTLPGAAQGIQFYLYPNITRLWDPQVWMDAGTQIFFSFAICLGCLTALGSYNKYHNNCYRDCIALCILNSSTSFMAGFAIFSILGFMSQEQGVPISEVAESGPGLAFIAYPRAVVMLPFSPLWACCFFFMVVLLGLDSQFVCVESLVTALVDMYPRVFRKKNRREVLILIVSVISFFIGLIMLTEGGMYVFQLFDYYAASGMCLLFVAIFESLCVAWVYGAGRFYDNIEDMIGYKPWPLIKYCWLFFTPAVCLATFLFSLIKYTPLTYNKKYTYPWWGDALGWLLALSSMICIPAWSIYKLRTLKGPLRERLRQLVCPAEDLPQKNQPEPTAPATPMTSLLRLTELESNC
# Experiment: Inhibition of mouse GAT2 expressed in HEK293 cell line assessed as inhibition of [3H]GABA uptake measured after 35 mins by liquid scintillation method
# In short: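 [3H]GABA uptake assay at each mGAT subtype, with screening at 100 µM inhibitor. […] Otherwise, the remaining uptake at 100 µM is reported as a percentage. Values without SEM come from a single triplicate experiment.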
row,IC50,SMILES
1,10.4 µM,Cc1ccsc1C(=CCCN(C)C(CC(C)O)C(=O)NCc1ccccc1Cl)c1sccc1C (stereo unspecified)
2,631 µM,O=C(O)C1=CCCN(CCON=C(c2ccccc2)c2ccccc2)C1
3,9.77 µM,Cc1ccc(CNC(=O)C(CCO)N(C)CCC=C(c2sccc2C)c2sccc2C)cc1 (stereo unspecified)
4,15.8 µM,Cc1ccsc1C(=CCCN(C)C(CO)C(=O)NCc1ccc(Cl)cc1)c1sccc1C (stereo unspecified)
5,4.47 µM,CC(=O)NCCC(C(=O)NCc1ccccc1Cl)N(C)CCC=C(c1sccc1C)c1sccc1C (stereo unspecified)
6,5.62 µM,Cc1ccsc1C(=CCCN(C)C(CCO)C(=O)NCc1ccc(F)cc1)c1sccc1C (stereo unspecified)
7,10 µM,Cc1ccsc1C(=CCCN(C)C(CCO)C(=O)NCc1ccc(F)cc1F)c1sccc1C (stereo unspecified)
8,8.91 µM,Cc1ccsc1C(=CCCN(C)C(CC(C)O)C(=O)NCc1ccccc1)c1sccc1C (stereo unspecified)
9,30.9 µM,Cc1ccsc1C(=CCCN(C)C(CO)C(=O)NCc1ccccc1)c1sccc1C (stereo unspecified)
10,7.76 µM,Cc1ccc(CNC(=O)C(CCN)N(C)CCC=C(c2sccc2C)c2sccc2C)cc1 (stereo unspecified)
11,10.5 µM,Cc1ccsc1C(=CCCN(C)C(CCO)C(=O)NCc1ccccc1Cl)c1sccc1C (stereo unspecified)
12,10.5 µM,Cc1ccsc1C(=CCCN(C)C(CC(C)O)C(=O)NCc1ccc(Cl)cc1)c1sccc1C (stereo unspecified)
13,22.4 µM,Cc1ccsc1C(=CCCN(C)C(CO)C(=O)NCc1ccc(F)cc1)c1sccc1C (stereo unspecified)
14,26.3 µM,Cc1ccsc1C(=CCCN(C)C(CC(C)O)C(=O)NCc1ccc(F)cc1)c1sccc1C (stereo unspecified)
15,5.5 µM,Cc1ccsc1C(=CCCN(C)C(CCN)C(=O)NCc1ccccc1)c1sccc1C (stereo unspecified)
16,17 µM,Cc1ccc(CNC(=O)C(CC(C)O)N(C)CCC=C(c2sccc2C)c2sccc2C)cc1 (stereo unspecified)
17,49 µM,O=C(O)C1=CCCN(CCO/N=C/c2ccccc2-c2ccc(Cl)cc2Cl)C1
18,25.7 µM,Cc1ccsc1C(=CCCN(C)C1CCc2onc(O)c2C1)c1sccc1C (stereo unspecified)
19,229 µM,NCC(O)C(=O)O (stereo unspecified)
20,24 µM,Cc1ccc(CNC(=O)C(CO)N(C)CCC=C(c2sccc2C)c2sccc2C)cc1 (stereo unspecified)
21,20.4 µM,Cc1ccsc1C(=CCCN(C)C(CCO)C(=O)NCc1ccccc1)c1sccc1C (stereo unspecified)
